GI50 and Activity data for 17 compounds are collected here from ChEMBL document CHEMBL1926612, “Solid-phase synthesis of 2'-hydroxychalcones. Effects on cell growth inhibition, cell cycle and apoptosis of human tumor cell lines” (2012).

Activity calls are given as the source filed them. The rule behind the calls is not given here.

Common to all, as to type: functional
Test [1] concerns MCF7. Put plainly: Growth inhibition of human MCF7 cells after 48 hrs by SRB assay. Conditions: MCF7, 48 h. An outline of the steps:
(§1)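 Cells seeded to stay in exponential growth (MCF-7 and NCI-H460 5.0 × 10³ cells/well, A375-C5 7.5 × 10³ cells/well) and left to adhere overnight. Then 48 h exposure to five serial dilutions (1:2 or 1:3) from DMSO stocks diluted in medium; DMSO vehicle control maximum 0.25%. TCA fixation, SRB staining, Tris solubilisation, absorbance at 492 nm. GI50 taken from dose–response curves as 50% inhibition of net growth. Mean ± SEM of ≥3 independent experiments, in duplicate.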

Test [2] concerns NCI-H460. As to the kind of experiment: Growth inhibition of human NCI-H460 cells after 48 hrs by SRB assay. Conditions: NCI-H460, 48 h. The procedure, abridged:
as §1

The nature of test [3]: Growth inhibition of human A375-C5 cells after 48 hrs by SRB assay. Conditions: A375-C5, 48 h. The procedure, abridged: as §1
The subject of test [4] is MCF7. Put plainly: Induction of apoptosis in human MCF7 cells at 7.1 uM by annexinV-propidium iodide staining-based flow cytometric analysis (reference value: 11.1%). The procedure, abridged: (§2)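 MCF-7 handled as for the cell-cycle study: 48 h exposure at the stated concentration, with untreated cells and a highest-level DMSO control. Harvested cells stained with annexin V-FITC/PI per kit instructions. Flow cytometry with ≥20,000 events per sample; apoptosis given as % of total cells. Mean ± SEM of three experiments (DMSO control two); unpaired t-test against untreated cells.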
On the technique in general: In flow cytometry, cells or beads pass a laser one at a time.

For test [5], the system named is MCF7. As to the kind of experiment: Cell cycle arrest in human MCF7 cells assessed as accumulation at sub-G1 phase at 7.3 uM after 48 hrs by propidium iodide staining-based flow cytometric analysis relative to control. The procedure, abridged:
(§3)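 MCF-7 plated in 6-well plates (5.0 × 10³ cells/well) and held 24 h at 37 °C. Exponentially growing cells then exposed 48 h at the single concentration stated. Untreated and highest-level DMSO controls included. Fixation in 70% ethanol at 4 °C for ≥12 h, then PBS with 0.1 mg/mL RNase A and 5 µg/mL PI. DNA content by flow cytometry, ≥20,000 events; sub-G1 fraction scored after debris exclusion. Mean ± SEM of three experiments; unpaired t-test versus untreated cells.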

The subject of test [6] is MCF7. As to the kind of experiment: Induction of apoptosis in human MCF7 cells at 7.3 uM by annexinV-propidium iodide staining-based flow cytometric analysis (reference value: 11.1%). The procedure, abridged: as §2
Test [7] concerns MCF7. As to the kind of experiment: Cell cycle arrest in human MCF7 cells assessed as accumulation at sub-G1 phase at 8 uM after 48 hrs by propidium iodide staining-based flow cytometric analysis. The procedure, abridged:
as §3

Test [8] relates to MCF7. Put plainly: Induction of apoptosis in human MCF7 cells at 8 uM by annexinV-propidium iodide staining-based flow cytometric analysis (reference value: 11.1%). An outline of the steps:
as §2

In test [9] the test system is MCF7. Put plainly: Induction of apoptosis in human MCF7 cells at 9.1 uM by annexinV-propidium iodide staining-based flow cytometric analysis (reference value: 11.1%). An outline of the steps: as §2
The subject of test [10] is MCF7. As to the kind of experiment: Cell cycle arrest in human MCF7 cells assessed as accumulation at sub-G1 phase at 7.8 uM after 48 hrs by propidium iodide staining-based flow cytometric analysis. An outline of the steps:
as §3

The test system of test [11] is MCF7. Put plainly: Induction of apoptosis in human MCF7 cells at 7.8 uM by annexinV-propidium iodide staining-based flow cytometric analysis (reference value: 11.1%). An outline of the steps:
as §2

Test [12] concerns MCF7. As to the kind of experiment: Induction of apoptosis in human MCF7 cells at 10.5 uM by annexinV-propidium iodide staining-based flow cytometric analysis (reference value: 11.1%). An outline of the steps: as §2
The test system of test [13] is MCF7. As to the kind of experiment: Induction of apoptosis in human MCF7 cells at 4.1 uM by annexinV-propidium iodide staining-based flow cytometric analysis (reference value: 11.1%). An outline of the steps: as §2

As a reminder, the GI50 is the concentration that inhibits growth by half. In the case of `CCCc1c(O)ccc(C(=O)/C=C/c2ccccc2Cl)c1O`, the GI50 is 7.1 µM in [1], 12.5 µM in test [2] and 14.2 µM in test [3]. In test [4], this compound registered an Activity of 14.8%.

For the compound `CCCc1c(O)ccc(C(=O)/C=C/c2ccc(OCOC)cc2OCOC)c1O`, the GI50 was 18.2 µM in test [1], 24.3 µM in [2] and 35 µM in [3].

Consider `COc1ccc(C2CC(=O)c3ccc(O)c(C)c3O2)c(OC)c1` (stereo unspecified), for which the GI50 in test [1] was 12.5 µM; in [2], greater than 150 µM; in test [3], greater than 150 µM.

As to `O=C(/C=C/c1ccc(F)cc1)c1ccc(O)cc1O`, the figures for the GI50 in [1], in [2] and in [3] were 7.3 µM, 15.3 µM and 14.1 µM, respectively. In addition, the Activity in [5] is on record as 11%; in [6], 23.9%.

Consider `O=C(/C=C/c1ccc(OCc2ccccc2)cc1)c1ccc(O)cc1O`, for which the values for the GI50 in test [1], in test [2] and in [3] were 8 µM, 10.5 µM and 9 µM, respectively. The result in [7] was Active. Further, in test [8], the Activity came out at 15.4%.

For the compound `CCCc1c(O)ccc(C(=O)/C=C/c2cc(OC)c(OC)cc2OC)c1O`, the GI50 was 9.1 µM in test [1], 24.5 µM in [2] and 23 µM in [3]. For the same compound, the Activity in test [9] was determined as 13.3%.

As to `COc1cccc2c1C(=O)c1c(O)c3c(c(O)c1C2=O)C[C@@](O)(C(=O)CO)C[C@@H]3O[C@H]1C[C@H](N)[C@H](O)[C@H](C)O1` [DOXORUBICIN], the GI50 in test [1] is 0.0688 µM; in [2] it was 0.086 µM; in [3] it was 0.0915 µM.

Take `CCCc1c(O)ccc2c1OC(c1cc(OC)c(OC)cc1OC)CC2=O` (stereo unspecified): the GI50 in [1] was determined as 18.8 µM; in test [2], 47 µM; in test [3] it was 32 µM.

As for `COCOc1ccc(/C=C/C(=O)c2ccc(O)c(C)c2O)c(OCOC)c1`, the GI50 in [1] was 32.7 µM; in [2], greater than 150 µM; in test [3] it was greater than 150 µM.

As to `CCCc1c(O)ccc(C(=O)/C=C/c2ccc(OC)cc2)c1O`, the values for the GI50 in [1], in [2] and in test [3] were 13.3 µM, 24.7 µM and 46.3 µM, respectively.

On to `COc1cc(/C=C/C(=O)c2ccc(O)cc2O)cc(OC)c1OC`, for which the GI50 in test [1] came out at 7.8 µM; in test [2], 8.2 µM; in test [3], 8.1 µM. The result in test [10] was Active. For the same compound, the Activity in test [11] is on record as 20%.

`Cc1c(O)ccc(C(=O)/C=C/c2ccc(Cl)cc2)c1O`: the GI50 came to 34.5 µM in test [1], 43 µM in [2] and 41.6 µM in [3].

With `Cc1c(O)ccc(C(=O)/C=C/c2ccc(Cl)cc2Cl)c1O`, the concentration for 50% growth inhibition (GI50) was 10.5 µM in test [1], 22.5 µM in [2] and 21.4 µM in test [3]. The compound also yielded an Activity in test [12] of 16.6%.

Consider `COc1cc(OC)c(OC)cc1/C=C/C(=O)c1ccc(O)cc1O`, for which the GI50 in test [1] amounted to 31.8 µM; in test [2], 60 µM; in test [3], 34.8 µM.

`Cc1c(O)ccc(C(=O)/C=C/c2ccc(C(F)(F)F)cc2)c1O`: the GI50 in test [1] amounted to 19.3 µM; in test [2] it was 20.3 µM; in test [3], 24.7 µM.

Take `COc1ccc(/C=C/C(=O)c2ccc(O)cc2O)c(OC)c1`: the GI50 in test [1] was 19.5 µM; in test [2] it was 37 µM; in test [3], 30.3 µM.

For the compound `CCCc1c(O)ccc(C(=O)/C=C/c2cc(OC)c(OC)c(OC)c2)c1O`, the GI50 in test [1] is 4.1 µM; in test [2], 8.3 µM; in test [3], 8.2 µM. Besides, the Activity in [13] is reported as 14%.
